Screening results deposited in PubChem BioAssay by several laboratories.
UBC13 polyUb: inhibitors of human UBC13 polyubiquitin chain formation; P61088; TR-FRET; inhibition, % at 20 µM; 330,000 compounds, 0.47% hits; AID 485273; in the data active means inhibition above about 45%, passing the limit was not always enough
Apaf1 inhib: human Apaf-1 inhibition. 330,000 compounds, 0.71% hits. AID 489030. inhibition, % at 20 µM. reconstituted apoptosome caspase-3 activity, DEVD-Rh110 fluorescence. O14727; active means inhibition of at least 40% at 20 µM;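 further: plate controls were DMSO wells for no effect and DEVD-CHO caspase inhibitor wells for full effect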
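Material: reconstituted apoptosome with Apaf-1, cytochrome c, caspase-9, procaspase-3, dATP / Buffer or medium: pH 7.5 Hepes buffer with CHAPS, BSA, DTT / Also added: cytochrome c with DEVD-Rh110 / Schedule: compound with Apaf-1, dATP, procaspase-3 30 min, then 50 min reaction, room temperature / Technique: rhodamine 110 fluorescence at Ex 480/Em 540 nm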
MEKK2wt PB1 HTS: raises or lowers MEK5 binding to wildtype human MEKK2 PB1 domain | bead flow cytometry, Alexa488-MEK5 binding to MEKK2 WT; actives lie on both sides | Q9Y2U5 | 290,000 compounds, 1.1% hits | binding response (% of control), % at 10 µM; in the data active means binding response below about 67% or above about 130%
MEKK3 PB1 HTS: MEKK3-MEK5 PB1 interaction, increase or decrease; Q99759; bead-based flow cytometry, Alexa488-MEK5 binding to MEKK3; actives lie on both sides; 0 = blocked by unlabeled MEK5, 100 = vehicle; binding response (% of control), % at 10 µM; 290,000 compounds, 1.4% hits; AID 1529;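 active means binding response more than 3 SD above or below the average of its plate-row segment, actives on both sides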;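 further: Alexa488 bead fluorescence after subtracting the streptavidin-only scavenger bead signal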
Pemphigus Ab inh: blocks pemphigus antibody binding to human desmoglein-3; P32926; DSG3-coupled beads, scFv-anti-DSG3-GFP binding, flow cytometry; stronger effect = lower value; binding (percent of control), % at 10 µM; 310,000 compounds, 0.48% hits; AID 588358;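 active means binding more than 3 SD below its plate's average and above zero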
MEKK2 mut-MEK5: signal of MEK5 binding to mutant human MEKK2 PB1 domain | bead flow cytometry, Alexa488-MEK5 binding to MEKK2 mutant | percent response, % at 10 µM | 290,000 compounds, 0.35% hits; in the data active means percent response above about 24%, passing the limit was not always enough
MEKK2wt confirm: raises or lowers MEK5 binding to wildtype human MEKK2, retest. shares compounds with MEKK3 PB1 HTS. bead flow cytometry, Alexa488-MEK5 binding to MEKK2 WT; actives lie on both sides. binding response (% of control), % at 10 µM. 5,900 compounds, 2.4% hits. AID 1892; in the data active means binding response below about 16% or above about 210%; inactive means in between
MEKK2mut confirm: signal of MEK5 binding to mutant human MEKK2, retest. shares compounds with MEKK3 PB1 HTS. bead flow cytometry, Alexa488-MEK5 binding to MEKK2 mutant. percent response, % at 10 µM. 5,900 compounds, 2% hits. AID 1893; in the data active means percent response mostly above about 71%, no sharp cut-off; inactive means mostly below about 38%;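 further: higher means compound restores mutant binding toward wildtype level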
MEKK3 confirm: MEKK3-MEK5 PB1 inhibition, single concentration confirmation; shares compounds with MEKK3 PB1 HTS; bead flow cytometry, Alexa488-MEK5 binding to MEKK3; stronger effect = lower value; binding response (% of control), % at 10 µM; 5,900 compounds, 1.8% hits;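 active means binding response below 72% of control, or above a set upper limit, though filed actives all read lower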;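 further: 100% = DMSO only wells and 0% = binding blocked by excess unlabeled MEK5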
Casp3 counter: counter-screen for UBC13 inhibitors: human caspase-3 inhibition. Recombinant caspase-3, Caspase-Glo 3/7 luminescence, 60 min. 1,400 compounds, 4% hits. inhibition, % at 20 µM. shares compounds with UBC13 polyUb;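 active means mean inhibition across replicates above about 26%, limit read from the data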;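 further: plate controls were DMSO with caspase-3 for no effect and DMSO wells lacking enzyme for full effect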
UBC13 conf: confirmation of human UBC13 polyubiquitin inhibitors. shares compounds with UBC13 polyUb. UBC13 polyubiquitination, TR-FRET, biochemical. inhibition, % at 10 µM. 1,400 compounds, 68% hits. AID 488859; in the data active means inhibition above about 45%
Apaf-1 inh conf: confirmation of Apaf-1 inhibitors; shares compounds with Apaf1 inhib; reconstituted apoptosome, caspase-3 DEVD-Rh110 fluorescence; inhibition, % at 20 µM; 1,800 compounds, 25% hits;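 active means mean inhibition of at least 40% at 20 µM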;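 further: plate controls were DMSO wells for no effect and DEVD-CHO caspase inhibitor control wells for full effect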
Rh110 interf inh: interferes with Rh110 fluorescence, flagging false Apaf-1 inhibitors | shares compounds with Apaf1 inhib | Rh110 fluorescence interference, quenched caspase reaction | activation (fluorescence interference), % at 20 µM | 1,800 tested, under 10 active;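 active means signal rise of 40% or more at 20 µM, treated as a fluorescence artifact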
Apaf1 inh interf: counter-screen for Apaf-1 inhibitors: fluorescence interference, dose response; IC50, µM; AID 588538; shares compounds with Apaf1 inhib; fluorescence interference counterscreen, Apaf-1 assay format; 460 tested, under 10 active; call rule not given here
Numbers without * were called inactive; · = not tested or not shown; ! = repeats disagree; [ ] = dose if it differs, or a comment. This is a sample that favours compounds with a hit; in the whole collection about 3.2% have one here.

SMILES	UBC13 polyUb	Apaf1 inhib	MEKK2wt PB1 HTS	MEKK3 PB1 HTS	Pemphigus Ab inh	MEKK2 mut-MEK5	MEKK2wt confirm	MEKK2mut confirm	MEKK3 confirm	Casp3 counter	UBC13 conf	Apaf-1 inh conf	Rh110 interf inh	others
N#Cc1ccc(CN(Nc2ccccc2)c2ccccc2)cc1	·	·	·	·	104	·	·	·	·	·	·	·	·
Cc1onc(-c2ccccc2Cl)c1C(=O)NCc1ccc2c(c1)cc(C)n2C	13	53*	43*[inhibitor]	59*[inhibitor]	·	-8	93	-3	99	·	·	19	1
COc1ccc(-c2cc(-c3ccc(F)cc3)nc(N3CCN(C)CC3)n2)cc1	22	65*	201*	122	112	39	205	78*	117	·	·	6	9
CCN1CCN(Cc2ccc(NC(=O)c3cc(NC(=O)C(=O)c4c[nH]c5ccccc45)cc(OC)c3)cc2C(F)(F)F)CC1	55*	41*	195*	109	128	131*	227*	146*	112	-4	76*	24	1
CCN(CC)CCOC(=O)c1ccc(N/C=C(/C#N)c2nc(-c3ccc4c(c3)OCO4)cs2)cc1	108*	60*	58*[inhibitor]	22*[inhibitor]	103	4	101	-20	39*	1	132*	63*	4	Apaf1 inh interf=>100
CC(=O)Nc1ccc(S(=O)(=O)N(C)Cc2ccccc2)cc1	-10	4	108	104	87	-1	·	·	·	·	·	·	·
O=C(NCC1COc2ccccc2O1)C1CCN(S(=O)(=O)c2ccc(Cl)cc2)CC1 (stereo unspecified)	5	7	·	·	·	·	·	·	·	·	·	·	·
CCCNC(=O)CSc1nnc(NC(=O)C2CC(=O)N(c3ccccc3OC)C2)s1 (stereo unspecified)	·	·	·	·	107	·	·	·	·	·	·	·	·
OCCN1CCN(CCCN2c3ccccc3Sc3ccc(Cl)cc32)CC1	90*	46*	160*	79	·	10	141	27	105	-4	99*	5	8
Cc1noc(/C=C/c2cccs2)c1S(=O)(=O)N1CCC(C(=O)NCCCN2CCC(C)CC2)CC1	49*	40*	186*	106	105	57*	115	7	103	0	18	16	7
N=c1n(Cc2ccccc2)c2ccccc2n1CC(O)COc1ccc(Cl)cc1Cl (stereo unspecified)	65*	52*	220*	111	104	63*	172	30	97	0	91*	38	-18
OCC1OC(Nc2ccccc2C=NO)C(O)C1O (stereo unspecified)	·	·	·	·	104	·	·	·	·	·	·	·	·
COc1ccc(/C=N/Nc2cc(C)nc3ccc(Br)cc23)cc1	61*	55*	214*	106	99	73*	245*	120*	107	4	85*	24	-1
CC(=O)Nc1cccc(Oc2ncnc3scc(-c4ccccc4)c23)c1	3	5	110	101	94	-1	·	·	·	·	·	·	·
CN(C)C1=NCCN1CC1CCCCC1	3	3	·	·	105	·	·	·	·	·	·	·	·
CCN1CCN(Cc2ccc(NC(=O)c3ccc(C)c(NC(=O)C(=O)c4c[nH]c5ccccc45)c3)cc2C(F)(F)F)CC1	53*	74*	301*	113	103	95*	239*	172*	113	-5	96*	35	1
COc1ccc(CN2CCN(C(c3ccc(F)cc3)c3ccc(F)cc3)CC2)c(OC)c1OC	25	48*	183*	114	111	15	138	34	105	·	·	7	-9
Cc1ccc(Cn2c(C(C)Nc3nc(-c4ccc(F)cc4)cs3)nc3cc(C(=O)NCCCO)ccc32)cc1 (stereo unspecified)	41	13	100	98	104	1	·	·	·	·	·	·	·
CC1CCN(C(=O)COC(=O)c2c[nH]c3ccccc23)CC1	2	1	·	·	109	·	·	·	·	·	·	·	·
O=C(c1ccc(OCCN2CCCCC2)cc1)c1c(-c2ccc(O)cc2)sc2cc(O)ccc12	92*	47*	201*	111	112	28*	143	33	94	4	102*	8	-5
CCCCCCCN(c1ccccc1)[C@@H]1C[C@H]2CCCC(=O)N3CC[C@@H](C1)[C@@H]23	·	·	·	·	102	·	·	·	·	·	·	·	·
O=C(Oc1ccc(=O)[nH]n1)c1ccccc1	·	·	·	·	103	·	·	·	·	·	·	·	·
Cc1ccc(NC(=O)CN(C)C(=O)C2CSC3(C)CCC(=O)N23)cc1 (stereo unspecified)	·	·	·	·	100	·	·	·	·	·	·	·	·
Cc1ccccc1OCCNc1cc(N2CC(C)NC(C)C2)ccc1[N+](=O)[O-] (stereo unspecified)	22	56*	198*	120	107	47	137	31	100	·	·	24	9
CCc1ccc(OCC(O)CN2CCC(CN3C(=O)c4cccc5cccc(c45)C3=O)CC2)cc1 (stereo unspecified)	61*	42*	148*	118	136	1	199	43	108	4	65*	13	-10
CCCN1CCC(=O)N([C@H](CSc2ccccc2)c2ccccc2)CC1	6	19	104	102	103	8	·	·	·	·	·	·	·
CCCCCCCCCCCCCCCCn1cc[n+](C)c1	73*	80*	213*	113	116	76*	148	17	100	-3	99*	44*	14	Apaf1 inh interf=>100
O=C(CCCCCN1C(=O)[C@@H]2Cc3ccccc3CN2C1=O)Nc1cccc(F)c1	5	9	103	101	113	3	·	·	·	·	·	·	·
